In general, inhibition refers to the change of the read-out against control, counted positive when it falls. A low value points to little suppression. For orientation: IC50 means the concentration needed to halve the response being measured.

This is an account of results in ChEMBL document CHEMBL1136179, “Prolylisoxazoles: potent inhibitors of prolyloligopeptidase with antitrypanosomal activity” (Bioorg Med Chem Lett, 2003).

Values after ≈ are worked out from the molar mass of the structure shown.

Experiment [1] deals with Leishmania donovani. The experiment in a line: Antiprotozoal activity against Leishmania donovani at a dose of 10 ug/mL. The class given is functional. In outline:
(§1)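 Leishmania donovani strain L82 was tested against test compounds, with pentostam as the reference drug.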

Experiment [2] concerns Trypanosoma brucei rhodesiense. The experiment in a line: Antiprotozoal activity against T. b. rhodesiense at a dose of 10 ug/mL. It is filed as functional. In outline:
(§2)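 Trypanosoma brucei rhodesiense strain STIB900 was tested, with pentamidine as the reference drug.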

Experiment [3] relates to Trypanosoma cruzi. The experiment in a line: Antiprotozoal activity against Trypanosoma cruzi at a dose of 1 ug/mL. It is filed as functional. A digest of the protocol:
(§3)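 Trypanosoma cruzi of the Lac Z strain was tested, with benznidazol as the reference drug.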

In experiment [4] the test system is Trypanosoma brucei rhodesiense. Briefly: Antiprotozoal activity against T. b. rhodesiense at a dose of 1 ug/mL. It is filed as functional. In outline: as §2
Experiment [5] deals with Trypanosoma brucei rhodesiense. The experiment in a line: Antiprotozoal activity against T. b. rhodesiense was determined. Conditions: read-out: ED50 (the source's name). The class given is functional. A digest of the protocol:
as §2

In experiment [6] the test system is Trypanosoma cruzi. The experiment in a line: Antiprotozoal activity against Trypanosoma cruzi at a dose of 10 ug/mL. The class given is functional. In outline: as §3
The test system of experiment [7] is Trypanosoma brucei rhodesiense. Briefly: Antiprotozoal activity against T. b. rhodesiense at a dose of 3 ug/mL. It is filed as functional. In outline:
as §2

For experiment [8], the system named is KB. Briefly: Toxicity in Leishmania donovani infected KB cells. The class given is functional. The conditions noted are these: Homo sapiens, read-out: ED50 (the source's name). A digest of the protocol: (§4)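 Cytotoxicity was measured on KB cells, with podophyllotoxin as the reference drug.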
Experiment [9] has as its system Leishmania donovani. Briefly: Antiprotozoal activity against Leishmania donovani at a dose of 30 ug/mL. Compound was toxic to host macrophages. It is filed as functional. In outline: as §1
In experiment [10] the test system is Leishmania donovani. The experiment in a line: Antiprotozoal activity against Leishmania donovani at a dose of 3 ug/mL. It is filed as functional. A digest of the protocol: as §1
Experiment [11] relates to Trypanosoma cruzi. The experiment in a line: Antiprotozoal activity against Trypanosoma cruzi at a dose of 3 ug/mL. The class given is functional. A digest of the protocol: as §3
Experiment [12] relates to KB. Briefly: Toxicity in Trypanosoma cruzi infected KB cells. The class given is functional. The conditions noted are these: Homo sapiens, read-out: ED50 (the source's name). A digest of the protocol: as §4
The test system of experiment [13] is Trypanosoma brucei rhodesiense. The experiment in a line: Antiprotozoal activity against T. b. rhodesiense at a dose of 30 ug/mL.
The subject of experiment [14] is Trypanosoma cruzi. Briefly: Antiprotozoal activity against Trypanosoma cruzi was determined. The class given is functional. Conditions: read-out: ED50 (the source's name). A digest of the protocol: as §3
In experiment [15] the test system is Trypanosoma cruzi. Briefly: Antiprotozoal activity against Trypanosoma cruzi at a dose of 30 ug/mL. Compound was toxic to host macrophages. The class given is functional. A digest of the protocol:
as §3

The subject of experiment [16] is Leishmania donovani. The experiment in a line: Antiprotozoal activity against Leishmania donovani was determined. Conditions: read-out: ED50.
Experiment [17] deals with KB. Briefly: Toxicity in T. b. rhodesiense infected KB cells. The class given is functional. Conditions: Homo sapiens, read-out: ED50 (the source's name). In outline:
as §4

The target of another experiment is T1, Prolyl endopeptidase (Homo sapiens, UniProt P48147).
T1 sequence (P48147 whole entry): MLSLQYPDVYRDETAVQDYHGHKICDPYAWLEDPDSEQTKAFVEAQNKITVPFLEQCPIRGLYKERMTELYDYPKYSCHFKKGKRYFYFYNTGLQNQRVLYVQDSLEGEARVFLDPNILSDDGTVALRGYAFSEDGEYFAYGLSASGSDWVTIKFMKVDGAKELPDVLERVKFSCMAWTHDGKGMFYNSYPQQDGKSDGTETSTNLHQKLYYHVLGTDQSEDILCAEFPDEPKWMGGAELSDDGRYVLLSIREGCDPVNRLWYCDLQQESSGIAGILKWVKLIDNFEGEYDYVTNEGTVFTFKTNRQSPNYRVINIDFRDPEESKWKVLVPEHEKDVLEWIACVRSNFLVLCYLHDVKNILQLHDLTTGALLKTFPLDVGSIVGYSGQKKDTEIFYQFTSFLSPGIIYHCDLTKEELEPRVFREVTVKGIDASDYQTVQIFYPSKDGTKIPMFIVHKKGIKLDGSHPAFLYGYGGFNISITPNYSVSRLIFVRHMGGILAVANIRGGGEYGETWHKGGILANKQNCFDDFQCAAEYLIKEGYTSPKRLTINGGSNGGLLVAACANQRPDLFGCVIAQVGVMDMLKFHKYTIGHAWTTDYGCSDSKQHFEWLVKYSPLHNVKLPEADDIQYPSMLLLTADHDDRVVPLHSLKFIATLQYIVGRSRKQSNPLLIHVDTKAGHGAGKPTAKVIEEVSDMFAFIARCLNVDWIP
Briefly: In vitro inhibitory activity determined against prolyl oligopeptidase (PO) in human; Moderately active.

For experiment [18], the system named is Leishmania donovani. The experiment in a line: Antiprotozoal activity against Leishmania donovani L82 at a dose of 10 ug/mL. It is filed as functional. A digest of the protocol: as §1
The subject of experiment [19] is Trypanosoma cruzi. Briefly: Antiprotozoal activity against Trypanosoma cruzi Lac Z at a dose of 30 ug/mL. Compound was toxic to host macrophages. The class given is functional. A digest of the protocol: as §3
For experiment [20], the system named is Trypanosoma cruzi. The experiment in a line: Antiprotozoal activity against Trypanosoma cruzi Lac Z at a dose of 1 ug/mL. It is filed as functional. A digest of the protocol:
as §3

The test system of experiment [21] is Trypanosoma brucei rhodesiense. Briefly: Antiprotozoal activity against T. b. rhodesiense STIB900 at a dose of 30 ug/mL.
The test system of experiment [22] is Trypanosoma brucei rhodesiense. Briefly: Antiprotozoal activity against T. b. rhodesiense STIB900 at a dose of 10 ug/mL. The class given is functional. A digest of the protocol:
as §2

Experiment [23] concerns Leishmania donovani. Briefly: Antiprotozoal activity against Leishmania donovani L82 was determined. The class given is functional. Conditions: read-out: ED50 (the source's name). In outline: as §1
Experiment [24] has as its system Trypanosoma brucei rhodesiense. Briefly: Antiprotozoal activity against T. b. rhodesiense STIB900 was determined. The class given is functional. The conditions noted are these: read-out: ED50 (the source's name). In outline: as §2
For experiment [25], the system named is Trypanosoma cruzi. The experiment in a line: Antiprotozoal activity against Trypanosoma cruzi Lac Z at a dose of 10 ug/mL. It is filed as functional. A digest of the protocol:
as §3

The subject of experiment [26] is KB. The experiment in a line: Toxicity in Trypanosoma cruzi Lac Z infected KB cells. It is filed as functional. Conditions: Homo sapiens, read-out: ED50 (the source's name). A digest of the protocol: as §4
Experiment [27] deals with Trypanosoma cruzi. The experiment in a line: Antiprotozoal activity against Trypanosoma cruzi Lac Z was determined. It is filed as functional. The conditions noted are these: read-out: ED50 (the source's name). A digest of the protocol: as §3
For experiment [28], the system named is KB. Briefly: Toxicity in Leishmania donovani L82 infected KB cells. Conditions: Homo sapiens, read-out: ED50 (the source's name). The class given is functional. In outline:
as §4

Experiment [29] deals with Leishmania donovani. The experiment in a line: Antiprotozoal activity against Leishmania donovani L82 at a dose of 3 ug/mL. The class given is functional. A digest of the protocol:
as §1

Experiment [30] relates to Leishmania donovani. Briefly: Antiprotozoal activity against Leishmania donovani L82 at a dose of 30 ug/mL. Compound was toxic to host macrophages. It is filed as functional. A digest of the protocol:
as §1

For experiment [31], the system named is KB. Briefly: Toxicity in T. b. rhodesiense STIB900 infected KB cells. The class given is functional. Conditions: Homo sapiens, read-out: ED50 (the source's name). A digest of the protocol: as §4
The test system of experiment [32] is Trypanosoma brucei rhodesiense. Briefly: Antiprotozoal activity against T. b. rhodesiense STIB900 at a dose of 3 ug/mL. The class given is functional. A digest of the protocol: as §2
Experiment [33] concerns Trypanosoma brucei rhodesiense. The experiment in a line: Antiprotozoal activity against T. b. rhodesiense STIB900 at a dose of 1 ug/mL. The class given is functional. A digest of the protocol:
as §2

In experiment [34] the test system is Trypanosoma cruzi. Briefly: Antiprotozoal activity against Trypanosoma cruzi Lac Z at a dose of 3 ug/mL. It is filed as functional. In outline: as §3

`O=C(c1cc(-c2ccccc2)on1)[C@@H]1CCCN1C(=O)[C@@H]1CCCN1C(=O)OCc1ccccc1`: the inhibition at 10 µg/mL amounted to 1.8% in the experiment with Leishmania donovani [1], 99.8% in [2] and 59.9% with Trypanosoma cruzi [6]. Further, the values for the inhibition at 1 µg/mL (in the experiment with Trypanosoma cruzi [3]; in [4]) were 10.8% and 7.7%, respectively. The EC50 in [5] came out at 2.2 µg/mL (≈ 4.65 µM); in the experiment on KB [8] it was 23 µg/mL (≈ 48.6 µM); with KB [12] it was 23 µg/mL (≈ 48.6 µM); in the experiment on Trypanosoma cruzi [14], 6.7 µg/mL (≈ 14.1 µM); in the experiment on Leishmania donovani [16], 13.5 µg/mL (≈ 28.5 µM); in the experiment with KB [17], 23 µg/mL (≈ 48.6 µM). Moreover, the inhibition at 3 µg/mL in experiment [7] turned out to be 83.4%; with Leishmania donovani [10], 0%; with Trypanosoma cruzi [11] it was 29%. For the same compound, the figures for the inhibition at 30 µg/mL (in the experiment with Leishmania donovani [9]; in experiment [13]; in the experiment on Trypanosoma cruzi [15]) were 100%, 99.9% and 86.7%, respectively.
`COC(=O)c1onc(C(=O)[C@@H]2CCCN2C(=O)[C@@H]2CCCN2C(=O)OCc2ccccc2)c1C(=O)OC`: the IC50 against Prolyl endopeptidase is more than 1000 nM.
Take `O=C(c1cc(COCc2ccccc2)on1)[C@@H]1CCCN1C(=O)[C@@H]1CCCN1C(=O)CCCc1ccccc1`: the inhibition at 10 µg/mL with Leishmania donovani [18] turned out to be 6.9%; in [22], 95.5%; with Trypanosoma cruzi [25], 69.4%. For the same compound, the inhibition at 30 µg/mL in the experiment with Trypanosoma cruzi [19] was 86.7%; in [21] it was 99.9%; with Leishmania donovani [30] it was 100%. Further, the inhibition at 1 µg/mL in the experiment on Trypanosoma cruzi [20] was determined as 16%; in experiment [33] it was 0.9%. Moreover, the EC50 was 13.1 µg/mL (≈ 24.7 µM) in the experiment on Leishmania donovani [23]; 5.5 µg/mL (≈ 10.4 µM) in experiment [24]; more than 300 µg/mL in the experiment on KB [26]; 4.7 µg/mL (≈ 8.87 µM) in the experiment with Trypanosoma cruzi [27]; more than 300 µg/mL in the experiment on KB [28]; more than 300 µg/mL in the experiment on KB [31]. In addition, the results for the inhibition at 3 µg/mL (with Leishmania donovani [29]; in experiment [32]; in the experiment on Trypanosoma cruzi [34]) were 0%, 6.9% and 42.6%, respectively.
